High-throughput results as filed in PubChem BioAssay.
A selection: hits, their analogues and other compounds. The true share with any hit is near 3%.
FID counter: fluorescent intercalator displacement, NS3 helicase counter-screen. DNA fluorescent intercalator displacement, fluorescence. 290,000 compounds, 0.17% hits. AID 1845. inhibition, % at 7.9 µM; in the data active means inhibition above about 37%;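 further: 0% = vehicle and 100% = reference compound; higher means more ethidium bromide displaced from hairpin DNA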
ANO1 block: inhibitors of mouse TMEM16A calcium-activated chloride channel; AID 588511; normalized B-score (activity score, 25-100; higher = stronger inhibition) at 10 µM; HEK293 TMEM16A/YFP iodide influx fluorescence, ionomycin; 310,000 compounds, 1.2% hits; Q8BHY3;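 active means ratio plate-corrected score three or more library SD toward inhibition, starting fluorescence score within five deviations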;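 further: score derived from kinetic fluorescence span divided by baseline fluorescence per well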
Target sequence (Q8BHY3 whole entry, looked up): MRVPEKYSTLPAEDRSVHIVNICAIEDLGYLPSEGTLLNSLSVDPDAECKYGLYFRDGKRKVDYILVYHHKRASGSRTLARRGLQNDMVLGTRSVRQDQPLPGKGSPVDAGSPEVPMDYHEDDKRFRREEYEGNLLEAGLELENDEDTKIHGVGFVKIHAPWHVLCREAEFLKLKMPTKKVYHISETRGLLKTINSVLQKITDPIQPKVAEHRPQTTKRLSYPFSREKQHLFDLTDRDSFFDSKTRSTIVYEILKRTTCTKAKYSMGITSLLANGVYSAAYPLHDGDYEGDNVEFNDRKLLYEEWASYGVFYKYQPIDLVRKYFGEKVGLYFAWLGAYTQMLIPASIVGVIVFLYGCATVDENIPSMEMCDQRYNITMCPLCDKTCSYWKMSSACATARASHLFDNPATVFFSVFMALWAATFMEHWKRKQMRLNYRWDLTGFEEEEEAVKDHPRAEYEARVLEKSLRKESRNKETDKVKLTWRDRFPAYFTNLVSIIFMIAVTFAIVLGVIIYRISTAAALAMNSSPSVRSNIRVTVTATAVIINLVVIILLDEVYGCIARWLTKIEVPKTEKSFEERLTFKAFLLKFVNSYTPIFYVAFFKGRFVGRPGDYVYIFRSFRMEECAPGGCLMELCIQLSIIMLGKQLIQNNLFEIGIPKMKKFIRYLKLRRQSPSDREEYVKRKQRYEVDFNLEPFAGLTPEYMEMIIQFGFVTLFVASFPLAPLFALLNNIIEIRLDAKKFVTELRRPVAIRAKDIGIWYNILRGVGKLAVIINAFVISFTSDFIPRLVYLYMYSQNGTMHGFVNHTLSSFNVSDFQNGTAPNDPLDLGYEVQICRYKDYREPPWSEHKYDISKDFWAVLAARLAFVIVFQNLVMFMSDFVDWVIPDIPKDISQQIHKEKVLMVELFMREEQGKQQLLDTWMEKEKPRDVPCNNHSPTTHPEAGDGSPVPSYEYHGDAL
Kir21 block: blocks the mouse Kir2.1 inward-rectifier potassium channel; P35561; HEK293-Kir2.1, FluxOR thallium flux fluorescence; stronger effect = lower value; B-score at 10 µM; 310,000 compounds, 0.85% hits;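 active means fluorescence ratio B-score at or below minus 3 SD of library scores, with starting-brightness B-score within 2 SD, cut at about -4.2 in these data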;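 further: channel flux triggered by added potassium and thallium sulfate stimulus; B-score of peak minus minimum fluorescence over baseline after thallium stimulus; more negative B-score means stronger Kir2.1 block with less thallium influx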
SR-BI DiI inh: blocks mouse SR-BI lipid uptake from DiI-HDL. Q61009. ldlA[mSR-BI] CHO cells, DiI-HDL uptake fluorescence, 3 h. inhibition, % at 12.5 µM. 320,000 compounds, 0.96% hits. AID 488896;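 active means mean replicate inhibition of at least 70% and a set share of replicates each scoring 70 or more; inconclusive means meets just one of the two criteria; inactive means fails both criteria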;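 further: 0% = median of neutral control wells and 100% = median of positive control wells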
TMEM16A act: activates or potentiates the mouse TMEM16A chloride channel; Q8BHY3; HEK293 TMEM16A/YFP-H148Q/I152L, iodide quench fluorescence; stronger effect = lower value; B-score at 10 µM; 340,000 compounds, 0.3% hits; AID 623877;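 active means fluorescence-ratio B-score plate-corrected deviation score at least 3 library SD below zero, with starting fluorescence score within 5 deviations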;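 further: channel opened by trigger with iodide after compound preincubation; score built on the fluorescence ratio of max minus min over baseline; more negative score means more quench and so TMEM16A activation or potentiation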
SR-BI DiI-HDL act: activators of SR-BI mediated HDL lipid uptake | CHO ldlA[mSR-BI] cells, DiI-HDL uptake fluorescence, 3 h; 100 = double the neutral-control signal | activation, % at 12.5 µM | 320,000 compounds, 0.096% hits;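 active means mean replicate activation of at least 60% and every replicate at or above 60%; inconclusive means mean or all-replicate condition met, but not both; inactive means mean below 60% and not all replicates reaching 60%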;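 further: 0% = median plate neutral-control signal and 100% = twice that signal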
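Assay system: CHO ldlA[mSR-BI] cells, LDL receptor-null, SR-BI overexpressing; medium: Ham's F12 with 0.5% BSA, HEPES 25 mM, pH 7.4; also added: DiI-HDL 10 µg/mL; timing: 3 h uptake period with compound, 37 °C; signal: DiI fluorescence, bottom read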
Starred values were filed as active, the others as inactive; i = inactive; ? = inconclusive; . = no result shown.

SMILES	FID counter	ANO1 block	Kir21 block	SR-BI DiI inh	TMEM16A act	SR-BI DiI-HDL act
Cc1cc(NC(=O)c2cc(-c3cccc(Cl)c3)on2)no1	-4.0	i	2.25	12.2	i	-12.2
Cc1ccccc1CSCc1nc2ccccc2[nH]1	-2.4	i	-0.07	-16.8	i	16.8
COC(=O)c1cccc(-n2c(=O)n(Cc3ccccc3)c(=O)c3[nH]cnc32)c1C	-17.5	i	-1.65	-34.1	i	34.1
CCOc1ccc(C(=O)NCC(=O)OCc2cc(C(C)=O)ccc2OC)cc1	-15.1	i	0.19	70.8*	i	-70.8
O=Cc1cn(-c2ccccc2)nc1-c1cc2cc(O)ccc2oc1=O	3.2	i	0.03	13.4	i	-13.4
NCCSc1c(-c2ccc(Cl)cc2)[nH]c2ccccc12	17.4	i	-9.88*	.	i	.
CSCCC(NC(=O)c1ccccc1Br)C(=O)NNC(=O)c1cc(C)oc1C (configuration not stated)	.	.	.	6.9	i	-6.9
CC(=O)OCCN1C(=O)c2cccc3cc([N+](=O)[O-])cc(c23)C1=O	.	i	-2.22	.	.	.
O=C(Cc1ccccc1Cl)Nc1cccc(S(=O)(=O)N2CCCCCC2)c1	.	.	.	30.2	i	-30.2
COc1ccccc1C1c2ccc3ccccc3c2Oc2ncn(CCN(C)C)c(=N)c21 (configuration not stated)	13.5	i	-5.21*	1.3	i	-1.3
COc1ccc(OC)c(Nc2nc(-c3cccs3)cs2)c1	0.7	i	-0.05	91.7*	i	-91.7
c1ccc(COc2ccccc2CNC23CC4CC(CC(C4)C2)C3)cc1	24.6	i	-9.77*	-18.4	i	18.4
O=C(N/N=C/c1cc(O)ccc1Br)c1cccnc1	-5.5	i	-0.51	77.0*	i	-77.0
CN1CCN(CCOC2Cc3ccccc3Sc3ccc(Cl)cc32)CC1 (configuration not stated)	19.9	i	-10.2*	24.9	i	-24.9
CN1CCN(c2ccc([N+](=O)[O-])cc2C(=O)c2ccc(Br)cc2)CC1	8.5	i	0.77	10.4	i	-10.4
CN1/C(=C\C=C(/C#N)C(=O)Nc2ccc(Cl)cc2)C(C)(C)c2ccccc21	0.9	i	-2.04	-34.6	i	34.6
OC(COc1ccc2ccccc2c1)Cn1ccnc1 (configuration not stated)	17.6	i	-1.23	-9.3	i	9.3
COc1ccc(C(=O)Nc2ccc(S(=O)(=O)Nc3cc(C)nc(C)n3)cc2)cc1OC	-6.1	i	0.29	-8.9	-6.7*	8.9
CC(C)(NC(=O)c1ccccc1)c1nc2ccccc2s1	.	i	-0.59	-2.3	i	2.3
CN1CCc2c(n(CC(O)CN3C(=O)c4ccccc4S3(=O)=O)c3ccccc23)C1=O (configuration not stated)	-22.1	.	.	25.2	i	-25.2
CCCCN(C(=O)CCn1c(=O)oc2ccccc21)c1ccccc1	-41.7	i	-8.2*	-3.2	i	3.2
CC(C)(C)C(=O)N1CCN(c2ccnc3cc(Cl)ccc23)CC1	-14.2	i	1.34	22.6	i	-22.6
COc1cc(S(=O)(=O)Nc2ccc(C)cc2)ccc1N=Cc1c(C)c(C#N)c(=O)n(C)c1O	-5.2	i	1.67	64.8	-6*	-64.8
Cn1cc(Br)c(C(=O)NC(=S)Nc2ccc(S(N)(=O)=O)cc2)n1	-8.4	i	-0.4	-6.2	-6.4*	6.2
COc1ccc(CCC(=O)Nc2cc(S(=O)(=O)N3CCOCC3)ccc2OC(C)C)cc1	.	.	.	9.7	i	-9.7
SMILES	FID counter	ANO1 block	Kir21 block	SR-BI DiI inh	TMEM16A act	SR-BI DiI-HDL act
COc1cc(-c2ccc3oc(-c4ccsc4)c(C#CC4(O)CCCCC4)c3c2)cc(OC)c1OC	.	i	0.01	75.7*	i	-75.7
CCCC(=O)OC1CC(C)N(C(=O)c2ccccc2)c2ccc(C)cc21 (configuration not stated)	-33.3	i	0.28	15.1	i	-15.1
CSc1ccccc1OC1CCN(Cc2ccccc2)CC1	8.4	i	-12.7*	-7.2	i	7.2
CCOC(=O)c1sc(NC(=O)c2cc(-c3ccccc3C)nc3ccccc23)c(C#N)c1C	-5.8	100*	-1.7	33.2	i	-33.2
CCOc1ccc(S(N)(=O)=O)cc1-c1nc2c(C(C)(C)C)nn(C)c2c(=O)[nH]1	-22.6	i	0.41	.	i	.
COc1ccc(C(C)=O)cc1COc1ccc(F)cc1	-9.5	i	-1.96	17.4	i	-17.4
c1ccc(Cc2ccc(OCCCNC3CCCC3)cc2)cc1	23.4	i	-8.13*	.	.	.
CC(C)(C)C(=O)Nc1sc(-c2ccccc2)cc1C(=O)O	-24.4	i	-0.35	-5.0	i	5.0
O=C(CNc1cccc(S(=O)(=O)N2CCCC2)c1)Nc1ccc(F)c(F)c1	.	i	-1.59	10.9	i	-10.9
CCOC(=O)C1CCN(S(=O)(=O)c2cccc(-c3cn4cc(Cl)ccc4n3)c2)CC1	-12.3	i	-1.29	-3.5	-21.1*	3.5
COc1ccc(Cn2nnnc2C(c2ccccc2Cl)N2CCN(C3CCCC3)CC2)cc1 (configuration not stated)	12.9	.	-5.1*	-7.8	i	7.8
CCOc1cc(/C=N\NC(=O)c2ccc(C)nc2)ccc1OC(=O)c1ccc(F)cc1	-31.8	i	-1.65	.	i	.
Cc1cc(C)cc(C(=O)NCC(=O)OCC(=O)Nc2ccc(C)cc2Br)c1	-31.6	i	0.65	16.8	-4.64*	-16.8
Cn1c(=O)c(/C=C/c2ccc(F)cc2)nc2ccccc21	-6.8	.	0.71	-0.3	-7*	0.3
O=C(N/N=C/c1cc(Cl)ccc1O)c1ccc(Br)cc1	-10.1	i	.	134.9*	i	-134.8
CC(=O)Nc1cccc(/C(C)=N/NC(=S)NC(C)C)c1	-5.6	i	-0.84	-10.9	i	10.9
O=[N+]([O-])c1ccccc1S(=O)(=O)NCCC1=CCCCC1	-2.9	25*	-0.58	-10.7	i	10.7
O=C(Nc1nc2cc3c(cc2s1)OCCO3)c1ccc([N+](=O)[O-])o1	9.1	i	-1.32	-16.1	i	16.1
COc1ccc(C(CCNC(C)c2ccccc2)c2ccc(F)cc2)cc1 (configuration not stated)	23.1	i	-7.54*	.	i	.
CCC1CCCCN1S(=O)(=O)c1ccccc1[N+](=O)[O-] (configuration not stated)	2.0	i	-4.33*	-11.6	i	11.6
Cc1ccc(-c2nc(N)sc2-c2ccc(C)cc2)cc1	1.1	.	-0.11	72.7*	i	-72.7
